LEDGF integ inh = blocks HIV-1 LEDGF/p75-dependent DNA integration; inhibition, % at 3.7 µM; hit rate 0.64% among 370,000; AID 743269; TR-FRET IN-LEDGF/p75 DNA integration, Eu/Cy5;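 active = inhibition above the screen-wide mean plus 3 SD, cut at about 13% in these data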;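 note: signal is the Cy5 over europium emission ratio at 671 and 618 nm; 0% = plate median of compound wells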
HTRA1 inh = HTRA1 (human) protease inhibition; Q92743; AID 504803; inhibition, % at 5.96 µM; hit rate 0.5% among 340,000; recombinant HTRA1, FP-rhodamine activity-based probe, fluorescence polarization; in the data active = inhibition above about 36%;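 note: 0% = enzyme with DMSO and 100% = wells lacking enzyme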
DAGLB inh = diacylglycerol lipase beta (human) inhibition; inhibition, % at 5.17 µM; Q8NCG7; hit rate 0.059% among 340,000; AID 504411; HEK293T DAGLB membrane lysate, EnzChek fluorogenic substrate; in the data active = inhibition above about 34%;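 note: 0% = enzyme with vehicle and 100% = wells lacking enzyme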
Target sequence (Q8NCG7 whole entry, looked up): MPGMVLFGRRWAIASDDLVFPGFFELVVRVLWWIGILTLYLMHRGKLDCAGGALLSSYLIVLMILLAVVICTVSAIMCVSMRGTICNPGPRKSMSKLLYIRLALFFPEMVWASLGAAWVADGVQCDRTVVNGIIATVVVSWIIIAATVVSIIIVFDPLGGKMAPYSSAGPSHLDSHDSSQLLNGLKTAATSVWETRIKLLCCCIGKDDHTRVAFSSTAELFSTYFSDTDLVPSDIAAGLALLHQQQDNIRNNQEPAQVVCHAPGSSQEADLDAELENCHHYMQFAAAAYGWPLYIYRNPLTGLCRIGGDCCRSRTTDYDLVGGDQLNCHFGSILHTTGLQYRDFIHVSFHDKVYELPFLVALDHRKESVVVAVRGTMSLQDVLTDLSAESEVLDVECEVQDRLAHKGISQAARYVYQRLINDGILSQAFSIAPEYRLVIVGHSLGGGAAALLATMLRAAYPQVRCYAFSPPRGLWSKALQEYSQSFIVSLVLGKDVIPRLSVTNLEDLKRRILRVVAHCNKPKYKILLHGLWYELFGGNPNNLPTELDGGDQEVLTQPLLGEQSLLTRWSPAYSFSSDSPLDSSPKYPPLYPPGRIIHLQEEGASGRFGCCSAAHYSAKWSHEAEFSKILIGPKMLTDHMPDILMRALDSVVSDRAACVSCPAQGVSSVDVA
ABHD4 inh = inhibitors of mouse ABHD4 | Q8VD66 | purified mABHD4, FP-Rh probe fluorescence polarization | inhibition, % at 8.92 µM | hit rate 0.54% among 370,000 | AID 720543;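 active = inhibition exceeding the mean over every tested compound plus 3 SD, cut at about 30% in these data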;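 note: 0% = plate median of compound wells and 100% = S159A mutant with DMSO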
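Doses – 8.92 µM, single dose · Material – wild-type mouse ABHD4 protein · Replication – single well per compound (singlicate) · Measure – percent inhibition of probe binding, normalized to plate controls · Schedule – 45 min compound pre-incubation plus 60 min probe step, 25 °C · Detection – fluorescence polarization with parallel and perpendicular emission, 525/598 nm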
PRMT1 inh = inhibitors of human PRMT1; Q99873; inhibition, % at 2.79 µM; recombinant PRMT1, activity-based probe fluorescence polarization; AID 652257; hit rate 1.3% among 370,000;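 active = inhibition above about 21% made by adding two undisclosed values, limit read from the data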
rCAG binder = molecules binding r(CAG) RNA repeats. r(CAG) RNA repeat, TO-PRO-1 dye displacement fluorescence. inhibition, % at 3 µM. hit rate 1.3% among 370,000. AID 651821;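 active = inhibition above the plate cutoff, the mean of all test compounds on that plate plus 3 SD, cut at about 35% in these data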;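 note: 0% = DMSO alone and 100% = 100 µM mitoxantrone as full dye displacement; higher means more dye released from RNA so lower well fluorescence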
rCAG bind conf = r(CAG) RNA repeat binding, confirmation | AID 652065 | inhibition, % at 3 µM | TO-PRO-1 dye displacement fluorescence | shares compounds with rCAG binder | hit rate 70% among 4,300;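 active = inhibition above a per-plate cutoff, the mean inhibition of sample wells plus 3 SD, cut at about 35% in these data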;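 note: loss of TO-PRO-1 fluorescence as compound displaces dye from 1x1 AA loop RNA; 0% = DMSO only wells and 100% = 100 µM mitoxantrone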
DNA CAG counter = DNA CAG dye complex inhibition counter-screen; shares compounds with rCAG binder; hit rate 94% among 4,300; d(CAG) DNA oligo TO-PRO-1 dye displacement, fluorescence; inhibition, % at 3 µM;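 active = inhibition above its plate's cutoff, the mean test-well inhibition plus 3 SD, cut at about 4.8% in these data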;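 note: 0% = DNA dye mix with DMSO and 100% = 100 µM mitoxantrone; hits displace the dye from DNA and so lower well fluorescence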
dCAG dye DR = DNA CAG dye complex inhibition, dose response counter-screen | shares compounds with rCAG binder | DNA CAG/GTC duplex TO-PRO-1 dye displacement fluorescence | IC50, µM | hit rate 20% among 250; in the data active = IC50 below about 10 µM
* hit, by the source's call; i = inactive; x = not tested or not shown. This is a sample that favours compounds with a hit; in the whole collection about 3.2% have one here.

SMILES	LEDGF integ inh	HTRA1 inh	DAGLB inh	ABHD4 inh	PRMT1 inh	rCAG binder	rCAG bind conf	DNA CAG counter	others
CCOC(=O)Cn1nnc(-c2ccc([N+](=O)[O-])cc2)n1	-5	4	1	-9	14	-3	x	x
Cc1ccc(NC(=O)Nc2nnc(-c3ccncc3)s2)cc1C	3	-13	3	-7	-2	60*	49*	17*
CCOC(=O)C1CCN(C(=O)c2cc3cc(Cl)ccc3[nH]2)CC1	4	-7	-8	1	-8	-2	x	x
O=c1oc2ccccc2c(Nc2cc3ccccc3cc2O)c1[N+](=O)[O-]	9	22	11	11	5	41*	56*	20*
CC(C)(C)c1ccc(CC(=O)N2CCC2(C)C(=O)NS(=O)(=O)c2cccc(Cl)c2)cc1 (stereo unspecified)	-2	x	x	9	-1	55*	49*	16*
O=C1NC(=S)SC1=Cc1ccccc1Cl	5	-27	18	-53	20	17	x	x
C/C(=N/NC(=O)c1sc(NS(=O)(=O)c2ccccc2)nc1C)c1sc(N)nc1C	2	-1	5	12	1	79*	10	3
CC1CCc2c(sc(NC(=O)/C=C/c3cccs3)c2C(=O)O)C1 (stereo unspecified)	31*	-2	15	2	-1	46*	66*	26*
COc1ccc(S(=O)(=O)N2CCc3ccccc32)cc1[N+](=O)[O-]	-1	-7	0	-6	-2	3	x	x
O=c1c(O[C@@H]2O[C@H](CO)C(O)C2O)c(-c2ccc(O)c(O)c2)oc2cc(O)cc(O)c12 (stereo partly specified)	x	6	1	x	x	x	x	x
C=CCNC(=O)C1CC(=O)N(c2ccc(OCC(=O)Nc3c(C)cccc3C)cc2)C1 (stereo unspecified)	5	-1	0	-6	-3	1	x	x
COc1ccc(C2CC(c3ccccc3)=NN2c2ccccc2)c(C(=O)O)c1OC (stereo unspecified)	-2	-2	7	0	8	46*	59*	16*
Cc1nc2ccccc2n1C(c1cccnc1)c1nc2ccccc2[nH]1 (stereo unspecified)	0	x	x	9	8	3	x	x
Cc1ccc(-n2c(SCC(=O)Nc3ccc(Cl)cc3)nc(O)cc2=O)cc1	0	-98	6	-1	1	37*	25	10*
O=C(CSc1ccc([N+](=O)[O-])cc1)Nc1cccc(S(=O)(=O)Nc2ccccc2F)c1	-3	-22	5	-24	15	50*	37*	13*
Cc1nc(NS(=O)(=O)c2ccccc2)sc1C(=O)NN	-1	x	x	2	0	83*	9	4
Cc1ccc(S(=O)(=O)Nc2nc(-c3ccc(F)cc3)cs2)cc1	3	-2	9	12	-1	62*	56*	15*
CC1(C(=O)NS(=O)(=O)c2cccc(F)c2)CCN1C(=O)c1ccccc1CCc1ccccc1 (stereo unspecified)	2	x	x	-11	-6	52*	43*	11*
CCOC(=O)C1=NN(C(=O)Nc2cccc(C(F)(F)F)c2)C2C(=O)N(c3cccc(C(F)(F)F)c3)C(=O)C12 (stereo unspecified)	6	-36	-4	-53	7	83*	23	5.8*
Cc1c(C(=O)NCc2cccc([N+](=O)[O-])c2)sc(=O)n1Cc1cccc(F)c1	1	x	x	-2	-1	2	x	x
CCOC(=O)Nc1sc2c(c1C#N)CCC(C)C2 (stereo unspecified)	x	-11	-5	x	x	x	x	x
CN1CCN(C(c2ccc(C(F)(F)F)cc2)c2cc(Cl)c3cccnc3c2O)CC1 (stereo unspecified)	4	x	x	-7	-5	3	x	x
O=C(O)c1cc(NS(=O)(=O)c2ccc(NCc3ccccc3)c([N+](=O)[O-])c2)cc(C(=O)O)c1	0	2	-7	1	2	12	x	x
CCOC(=O)c1csc(NC(=O)Nc2cccc(Cl)c2)n1	0	-10	2	-9	-3	59*	50*	28*
Cc1ccc([C@H]2C(C(=O)O)=C[C@@H](CC3CCCC3)N2S(=O)(=O)c2ccc(C)cc2)cc1	-1	-31	3	12	6	68*	73*	27*	dCAG dye DR=i
SMILES	LEDGF integ inh	HTRA1 inh	DAGLB inh	ABHD4 inh	PRMT1 inh	rCAG binder	rCAG bind conf	DNA CAG counter	others
N#CC1=C(S)N(c2ccccc2)C(c2ccc(-c3ccccc3Cl)o2)NC1=O (stereo unspecified)	-1	-29	6	-9	7	52*	76*	40*
CC(=O)Nc1ccc(S(=O)(=O)Nc2nc3ccccc3nc2N2CCc3ccccc3C2)cc1	-2	1	6	-20	-1	49*	60*	25*
CCN(CC)c1ccc(S(=O)(=O)Nc2cc(Cl)ccc2Cl)cc1NC(=S)NC(=O)C1CCCC1	1	-48	13	-26	5	65*	71*	35*
CCNc1nc2[nH]c(=O)c3c(c2s1)OC(N)=C(C#N)C3c1ccc(C)cc1 (stereo unspecified)	-1	6	3	11	3	53*	27	14*
Cc1ccc(C(=O)N2CCN(c3ccc(NC(=O)CSc4ccc(Cl)cc4)cc3)CC2)cc1	-2	5	-2	2	3	1	x	x
CC1CCCCC1NC(=O)C1CCC(CNS(=O)(=O)c2ccccc2)CC1 (stereo unspecified)	-4	-2	0	-1	6	1	x	x
CCCCc1ccc(S(=O)(=O)NC(=O)C2(C)CCN2C(=O)c2cccc(F)c2)cc1 (stereo unspecified)	1	x	x	8	-6	37*	30	6.5*
CCOC(=O)C1=C(COC(=O)c2sccc2C)NC(=O)NC1C (stereo unspecified)	-3	1	1	-24	7	10	x	x
Cc1cc(C)cc(N(CC(=O)Nc2ccc(Br)cc2)S(=O)(=O)c2c(C)[nH]c(=O)[nH]c2=O)c1	-1	-23	5	-12	-1	51*	42*	9.2*
C=CCN1c2ccc(Br)cc2C(=O)CS1(=O)=O	-2	-82	24	-73	-1	66*	10	6.3*
CC(=O)c1ccc(OCc2nnn(CC(=O)NS(=O)(=O)c3ccc(C)cc3)c2-c2ccccc2)cc1	-1	x	x	4	1	62*	68*	20*
CCCc1cc(=O)[nH]c(SCC(=O)Nc2ccc(OC)c(S(=O)(=O)N3CCCCC3)c2)n1	8	-9	1	-2	2	24	x	x
